RGS4 act: RGS4 potentiators or activators, primary screen, cell-based, HEK293 M3R inducible RGS4, calcium flux; carbachol calcium flux Fluo4; active compounds read low; B-score at 10 µM; 0.92% of 310,000 active; AID 463111, 2010;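 active means B-score of the integrated calcium signal more than 4 SD below the library mean, with starting fluorescence not abnormally high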;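 further: negative B-score means reduced calcium response which marks RGS4 activation or potentiation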
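Test system: HEK293 cells with stable M3R and inducible RGS4; also added: carbachol at ECmax as muscarinic agonist stimulus; schedule: dye loading 30 min 37 °C, buffer rest 30 min RT; technique: kinetic calcium fluorescence imaging with Fluo4-AM dye, 2 µM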
MrgX1 PAM: positive allosteric modulators of MrgX1, primary screen, HEK293 cells, Fluo-4 calcium flux; Mas-related G-protein coupled receptor member X1 (Homo sapiens), Q96LB2; FDSS; active compounds read high; B-score at 10 µM; 0.63% of 310,000 active; AID 588675, 2011;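 active means plate-corrected calcium response at least 3 library SD above typical, normal starting fluorescence, not activating the receptor alone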;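 further: compound read alongside a low EC10 to EC30 dose of BAM8-22 agonist; peak minus trough fluorescence over baseline measured at the second addition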
Target sequence (Q96LB2 whole entry, looked up): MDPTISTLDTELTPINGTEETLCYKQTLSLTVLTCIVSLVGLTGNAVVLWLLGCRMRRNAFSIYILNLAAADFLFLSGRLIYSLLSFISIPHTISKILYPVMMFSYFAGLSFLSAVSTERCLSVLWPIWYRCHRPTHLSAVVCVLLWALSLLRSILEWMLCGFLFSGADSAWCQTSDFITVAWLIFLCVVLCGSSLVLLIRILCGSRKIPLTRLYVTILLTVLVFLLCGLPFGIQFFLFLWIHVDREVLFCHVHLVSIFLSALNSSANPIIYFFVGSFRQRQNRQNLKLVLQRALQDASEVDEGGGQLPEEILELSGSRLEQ
RGS4 inh: RGS4 inhibitors, primary screen, cell-based, HEK293 M3R inducible RGS4, calcium flux; Regulator of G-protein signaling 4 (Homo sapiens), P49798; Fluo-4 calcium flux; active compounds read high; triggered by carbachol at its EC20; B-score at 10 µM; 0.45% of 310,000 active; AID 463165, 2010;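 active means B-score, a plate-corrected calcium signal, over three deviations above library mean, with baseline fluorescence within five deviations of library mean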;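 further: RGS4 expression induced by doxycycline in cells with stable M3 receptor; B-score is computed from the integrated fluorescence ratio over baseline after carbachol; higher B-score means a larger calcium signal and so more RGS4 inhibition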
Target sequence (P49798 whole entry, looked up): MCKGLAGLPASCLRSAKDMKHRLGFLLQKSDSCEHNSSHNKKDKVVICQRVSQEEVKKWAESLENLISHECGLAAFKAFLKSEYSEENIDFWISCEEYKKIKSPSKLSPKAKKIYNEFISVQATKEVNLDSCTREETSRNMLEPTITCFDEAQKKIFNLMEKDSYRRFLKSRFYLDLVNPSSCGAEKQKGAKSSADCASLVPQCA
MrgX1 antagonist: antagonists of human MrgX1 receptor, primary screen, HEK293 cells, Fluo-4 calcium flux. B-score at 10 µM. Mas-related G-protein coupled receptor member X1 (Homo sapiens), Q96LB2. 1.3% of 310,000 active. BAM8-22 antagonism; active compounds read low;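 active means calcium-response B-score plate-corrected more than 3 library SD below zero, starting fluorescence within 5 deviations, no agonist response on first addition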;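 further: peak minus trough fluorescence over baseline after final BAM8-22 challenge near maximal dose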
MrgX1 ag: agonists of human MrgX1 receptor, primary screen, HEK293 cells, Fluo-4 calcium flux. Mas-related G-protein coupled receptor member X1 (Homo sapiens), Q96LB2. Fluo-4 calcium fluorescence, agonist mode; active compounds read high. B-score at 10 µM. 0.44% of 310,000 active;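 active means calcium response B-score plate-corrected fluorescence ratio at least 3 library SD, with starting fluorescence B-score inside 5 SD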
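Material – MrgX1-expressing HEK293 cells · Input – 15,000 cells seeded per well · Dosing – compound as first of three additions · Times – overnight seeding, then 1 h dark dye loading · Measured by – kinetic Fluo-4 NW fluorescence of intracellular calcium · Read-out – B-scored fluorescence response ratio · Benchmarks – positive and negative control wells on each plate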
Of the large screens only hits and unclear results are named; the others gave an inactive call. The list is not random: actives were taken first. Their share in the collection is about 3.5%.

Cc1cc(=O)oc2c(C)c(OCC(=O)N3C[C@H]4C[C@@H](C3)c3cccc(=O)n3C4)ccc12	none
Oc1ccccc1-[n+]1c(-c2ccccc2)cc(-c2ccccc2)c(O)c1-c1ccccc1	none
COC1=CC=C2[C@H]3Cc4ccc(OC)c5c4[C@@]2(CCN3C)[C@H]1O5	none
CCCCCCOc1ccc(CN2CCN(CC)CC2)cc1	RGS4 act -7.14
O=c1ccc2cc(O[C@@H]3O[C@@H](CO)[C@H](O)[C@@H](O)[C@@H]3O)c(O)cc2o1	none
C[N+](C)(C)Cc1ccccc1	RGS4 act -8.6
Cc1c(C(c2ccc(Cl)cc2Cl)c2c(O)c3ccccc3oc2=O)c(=O)n(-c2ccccc2)n1C (stereo not drawn)	MrgX1 PAM 13.6
Cc1ccc2c(c1Cl)NC(C(=O)O)C1CC(Sc3ccccc3[N+](=O)[O-])C(Cl)C21 (stereo not drawn)	none
O=C1NC(=O)N(c2ccccc2)C(=O)/C1=C/c1coc2ccc(O)cc2c1=O	MrgX1 ag 26.6
CC(=O)OC1N=C(c2ccccc2Cl)c2cc(Br)ccc2NC1=O (stereo not drawn)	none
Oc1cc(Cl)ccc1Oc1ccc(Cl)cc1Cl	RGS4 act -7.06
CCOC(=O)c1c(-n2c(C)cc(/C=C3/C(=O)NC(=O)N(CC)C3=O)c2C)sc2c1CCCC2	none
OC(c1ccccc1)(c1ccccc1)C1CN2CCC1CC2 (stereo not drawn)	RGS4 act -7.45
CCCCC/C(=N\O)c1c[nH]c2ccccc12	MrgX1 antagonist -6.61
Cc1c(C=O)c2ccccc2n1Cc1ccc([N+](=O)[O-])cc1	MrgX1 antagonist -5.27
OC(Cn1c2ccccc2c2ccccc21)C[n+]1cccc2ccccc21 (stereo not drawn)	RGS4 act -7.93
CCOC(=O)c1c(-n2c(C)cc(C=C3C(=O)NC(=S)NC3=O)c2C)sc2c1CCCC2	MrgX1 ag 28.3
COc1ccc(N2C(=O)/C(=C/c3ccc(N(C)C)o3)C(=O)NC2=S)cc1	none
O=C1NC(=O)N(Cc2ccccc2)C(=O)/C1=C/c1cnn(-c2ccccc2)c1	MrgX1 antagonist -5.49
CCOC(=O)c1cccc(-[n+]2c(-c3ccccc3)cc(-c3ccccc3)cc2-c2ccccc2)c1	RGS4 act -7.7, MrgX1 antagonist -6.8
COc1ccc(C(=O)C2CCCN(C3CSCCSC3)C2)cc1OC (stereo not drawn)	RGS4 act -7.48
COc1ccc(N2CC2c2ccncc2)cc1 (stereo not drawn)	none
CN1CN(c2cccc([N+](=O)[O-])c2)CN=C1N[N+](=O)[O-]	none
COc1ccc(OCC(=O)N2CCCC(N3CCN(c4ccccc4C)CC3)C2)cc1 (stereo not drawn)	none
Cc1ccccc1N1C(=O)NC(=O)/C(=C\c2ccc3c(c2)CCCN3Cc2ccccc2)C1=O	MrgX1 ag 32.2
CCN(CC)CCCOC(=O)C(OC(C)C)(c1ccccc1)c1ccccc1	RGS4 act -11
Clc1cnc(Oc2ccc(Oc3ncc(Cl)cc3Cl)cc2)c(Cl)c1	MrgX1 PAM 12.6
CCCCn1c(O)c(C(C)=NCc2ccco2)c(=O)[nH]c1=O	none
Cc1ccc2nc(C)n(-c3ccc(F)cc3)c(=O)c2c1	none
CCN(CC)S(=O)(=O)c1ccc(NN=C(C#N)C#N)cc1	MrgX1 antagonist -7.38
C[N+](C)(N)CCOC(=O)C(O)(c1ccccc1)C1CCCCC1 (stereo not drawn)	RGS4 act -8.22
O=C(O)c1cc[c]([Hg][Cl])cc1	MrgX1 PAM 13.4 (no result: RGS4 act, RGS4 inh)
O=C1OC(c2ccc(Br)cc2)=N/C1=C\N1CC2CC(C1)c1cccc(=O)n1C2 (stereo not drawn)	none
CC(=O)OC[C@]12CCC(C)=C[C@H]1O[C@@H]1[C@H](O)[C@@H](OC(C)=O)[C@@]2(C)[C@]12CO2	none (no result: RGS4 act, RGS4 inh)
CCOC(=O)c1c(C)n(Cc2ccccc2)c2ccc(OCC(O)CNC(C)(C)C)cc12 (stereo not drawn)	MrgX1 antagonist -4.74
O=c1[nH]c2ccccc2c(=O)n1-c1ccc(Cl)cc1Cl	none
CC1NCCC2(O)CCCCC12 (stereo not drawn)	none
C=C(C)[C@@]12OC3(c4ccccc4)O[C@@H]1C1[C@@H]4O[C@]4(CO)[C@@H](O)[C@]4(O)C(=O)C(C)=C[C@H]4[C@@]1(O3)[C@H](C)[C@H]2OC(=O)/C=C/C=C/c1ccccc1 (stereo partly drawn)	RGS4 act -8.6
O=C1NC(=O)C(=Cc2ccc(N3CCOCC3)o2)C(=O)N1	RGS4 act -7.64
C=CCN1C(=O)NC(=O)/C(=C/c2cc3c4c(c2)CCCN4CCC3)C1=O	none
O=C([O-])c1ccc(-[n+]2c(-c3ccccc3)cc(-c3ccccc3)cc2-c2ccccc2)cc1	none
O=[N+]([O-])c1cc(F)c(N2CCCCCC2)cc1N1CCNCC1	MrgX1 antagonist -5.18
CCC(C)n1c(O)c(/C=N/N2CCOCC2)c(=O)[nH]c1=S (stereo not drawn)	none
O=C1NC(=O)C(=Cc2ccc(Oc3ccc([N+](=O)[O-])cc3)cc2)C(=O)N1	MrgX1 PAM 7.02
COC(=O)C1=C(N)Oc2c(c(=O)oc3ccccc23)[C@]12C(=O)N(C)c1ccccc12	MrgX1 PAM 8.6
O=P(Nc1cccc(F)c1)(Oc1ccccc1F)Oc1ccccc1F	RGS4 act -8.24
COc1ccc(-[n+]2c(-c3ccccc3)cc(-c3ccccc3)cc2-c2ccccc2)cc1	MrgX1 antagonist -4.88
O=C1NC(=O)C(=Cc2ccc3ccccc3c2)C(=O)N1	none
CC1C(c2cccs2)=[N+]([O-])C(C)(C(=O)c2cccs2)N1O (stereo not drawn)	none
CC(C)(C)C(=O)OC[N+](C)(C)CCOC(=O)C(O)(c1ccccc1)C1CCCC1 (stereo not drawn)	RGS4 act -7.5
Cc1cc(=O)oc2cc3c(cc12)CCCN3	none
CCN1CCN(Cc2ccc(OC(F)(F)F)cc2)CC1	none
CCOc1cccc(CNC2CN3CCC2CC3)c1 (stereo not drawn)	none
CN(CC#CCN1CCCC1)C(=O)c1cccc(Cl)c1	none
CCOC(C(=O)OCCCN(CC)CC)(c1ccccc1)c1ccccc1	none
C=CCN1C(=O)NC(=O)/C(=C/c2ccoc2)C1=O	MrgX1 antagonist -6.5
COC(=O)C1=C(c2ccccc2)C[C@@H]2CC[C@H]1N2C(=O)NCCO	none
CSc1ccc(C(=O)C2CCCN(CCCn3cccn3)C2)cc1 (stereo not drawn)	none
Cc1cccc(NP(=O)(Oc2ccccc2F)Oc2ccccc2F)c1	RGS4 act -7.78

Screening results: PubChem, Johns Hopkins Ion Channel Center
